The test system of data set [1] is HT-29. The data set can be described thus: Cytotoxicity against human HT-29 cells under hypoxic condition assessed as inhibition of cell proliferation after 4 hrs by SRB method. Type of data set: functional, cell-based. The settings on record: HT-29, 4 h. The method in brief: (§1)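 Log-phase monolayers were exposed 4 h under 20% O₂ or anoxia (<20 ppm O₂), then stained with sulforhodamine B 5 days later. IC50, interpolated as the concentration reducing cell density to 50% of same-plate controls, is given as mean of 3−9 experiments. HCR = IC50(oxic)/IC50(hypoxic), taken as the mean of intraexperiment ratios from 3−6 experiments.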
A general note: In SRB staining, fixed cells bind dye roughly in proportion to their protein.

For data set [2], the system named is HT-29. The data set can be described thus: Cytotoxicity against human HT-29 cells under oxic condition assessed as inhibition of cell proliferation after 4 hrs by SRB method. Type of data set: functional, cell-based. The settings on record: HT-29, 4 h. Summed up:
as §1

The test system of data set [3] is HT-29. Description: Ratio of IC50 for human HT-29 cells under oxic condition to IC50 for human HT-29 cells under hypoxic condition. In kind it is functional. The method in brief:
as §1

The test system of data set [4] is SiHa. Description: Cytotoxicity against human SiHa cells under hypoxic condition assessed as inhibition of cell proliferation after 4 hrs. In kind it is functional, cell-based. Summed up: (§2)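 Log-phase monolayers were exposed to drug for 4 h, aerobic (20% O2) for line 5 and anoxic (<20 ppm O2) for line 4. Cell density was read by sulforhodamine B staining 5 days later. IC50 was interpolated as the concentration reducing density to 50% of same-plate controls; mean ± SEM of 3–9 experiments.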

In data set [5] the test system is SiHa. The data set can be described thus: Cytotoxicity against human SiHa cells under oxic condition assessed as inhibition of cell proliferation after 4 hrs. Type of data set: functional, cell-based. The method in brief:
as §2

The next data set relates to A549. The data set can be described thus: Ratio of IC50 for human A549 cells under oxic condition to IC50 for human A549 cells under hypoxic condition. Type of data set: functional. Summed up:
(§3)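 Antiproliferative assay on the cell-line panel: 4 h drug exposure under 20% O₂ or anoxia (<20 ppm O₂), then sulforhodamine B staining after 5 days. HCR = IC50(oxic)/IC50(hypoxic), taken as the mean of intraexperiment ratios from 2−5 experiments.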

The next data set relates to C-33-A. The data set can be described thus: Ratio of IC50 for human C33A cells under oxic condition to IC50 for human C33A cells under hypoxic condition. In kind it is functional. Summed up:
as §3

Data set [6] can be described thus: Ratio of IC50 for human H1299 cells under oxic condition to IC50 for human H1299 cells under hypoxic condition. In kind it is functional. The method in brief: as §3
Data set [7] has as its system NCI-H460. The data set can be described thus: Ratio of IC50 for human H460 cells under oxic condition to IC50 for human H460 cells under hypoxic condition. In kind it is functional. Summed up:
as §3

Another data set concerns HCT-116. The data set can be described thus: Ratio of IC50 for human HCT116 cells under oxic condition to IC50 for human HCT116 cells under hypoxic condition. In kind it is functional. The method in brief: as §3
In data set [8] the test system is SiHa. Description: Antitumor activity against human SiHa cells xenografted in immunocompromized mouse assessed as number of colony forming cells per gram of tumor tissue at 13 umol/kg, iv tumor excised post 18 hrs followed by culturing for 14 days. Type of data set: functional. The method in brief:
(§4)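 SiHa tumours grown subcutaneously in male mice from 10⁷ cultured cells; randomized at 8−10 mm mean diameter. Compound in phosphate-buffered saline with 4 equiv sodium bicarbonate, given via tail vein at the stated dose, alone or 5 min after 15 Gy whole-body cobalt-60 γ irradiation. Tumours excised 18 h after dosing, cells cultured 14 days for clonogens. Groups of 3 (drug alone) or 5 (radiation + drug).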
On the technique in general: Xenograft models place foreign cells or tissue in a host animal.

The test system of data set [9] is SiHa. Description: Antitumor activity against human SiHa cells xenografted in immunocompromized gamma irradiated mouse assessed as number of colony forming cells per gram of tumor tissue at 13 umol/kg, iv tumor excised post 18 hrs followed by culturing for 14 days. In kind it is functional. The method in brief: as §4
Data set [10] has as its system SiHa. The data set can be described thus: Antitumor activity against human SiHa cells xenografted in immunocompromized gamma irradiated mouse assessed as log cell kill at 13 umol/kg, iv tumor excised post 18 hrs followed by culturing for 14 days under hypoxic condition. In kind it is functional. The method in brief:
(§5)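 Male immunocompromised mice bearing subcutaneous tumours (10^7 cultured cells), randomized at 8–10 mm mean diameter. Compound in PBS with 4 equiv sodium bicarbonate given iv (tail vein), alone or 5 min after 15 Gy whole-body cobalt-60 γ-irradiation, which sterilizes oxygenated cells. Tumours excised 18 h after dosing and plated for clonogens for 14 days. n = 3 (vehicle or compound alone) or 5 (irradiated groups).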

The test system of data set [11] is HT-29. Description: Cytotoxicity against human HT-29 cells under oxic condition after 4 hrs by clonogenic assay. Type of data set: functional, cell-based. The method in brief: (§6)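 Cells were exposed to drug in duplicate for 4 h at 37 °C, either aerobic (95% air, 5% CO₂) or in an anaerobic chamber (<0.001% O₂). Medium was αMEM + 10% FCS with added glucose (final 17 mmol/L) and 200 μmol/L 2′-deoxycytidine. Cells were then trypsinized and plated; colonies >50 cells were counted after 14 days (methylene blue). C10 = concentration giving 10% survival vs controls; HCR = C10(oxic)/C10(hypoxic).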

For data set [12], the system named is HT-29. The data set can be described thus: Cytotoxicity against human HT-29 cells under hypoxic condition after 4 hrs by clonogenic assay. Type of data set: functional, cell-based. The method in brief:
as §6

The test system of data set [13] is HT-29. Description: Ratio of C10 for human HT-29 cells under oxic condition to C10 for human HT-29 cells under hypoxic condition by clonogenic assay. In kind it is functional. The method in brief:
as §6

In data set [14] the test system is SiHa. Description: Cytotoxicity against human SiHa cells under hypoxic condition assessed as after 4 hrs by clonogenic assay. In kind it is functional, cell-based. Summed up:
as §6

Data set [15] concerns SiHa. The data set can be described thus: Cytotoxicity against human SiHa cells under oxic condition after 4 hrs by clonogenic assay. Type of data set: functional, cell-based. Summed up:
as §6

Data set [16] concerns SiHa. The data set can be described thus: Antitumor activity against human SiHa cells xenografted in immunocompromized gamma irradiated mouse assessed as number of colony forming cells per gram of tumor tissue at 42 umol/kg, iv tumor excised post 18 hrs followed by culturing for 14 days. Type of data set: functional. Summed up:
as §4

The test system of data set [17] is SiHa. Description: Antitumor activity against human SiHa cells xenografted in immunocompromized gamma irradiated mouse assessed as log cell kill at 42 umol/kg, iv tumor excised post 18 hrs followed by culturing for 14 days under hypoxic condition. In kind it is functional. The method in brief:
as §5

Data set [18] deals with NCI-H460. The data set can be described thus: Toxicity in human H460 cells xenografted immunocompromized mouse at 75 umol/kg, iv. As to conditions: in vivo.
In data set [19] the test system is NCI-H460. The data set can be described thus: Antitumor activity against human H460 cells xenografted in immunocompromized gamma irradiated mouse under hypoxic condition assessed as log cell kill at 75 umol/kg, iv tumor excised post 18 hrs followed by culturing for 14 days. In kind it is functional. Summed up:
as §5

Data set [20] concerns SiHa. Description: Antitumor activity against human SiHa cells xenografted in immunocompromized mouse assessed as number of colony forming cells per gram of tumor tissue at 42 umol/kg, iv tumor excised post 18 hrs followed by culturing for 14 days. Type of data set: functional. Summed up: as §4

Activity calls are given as the source filed them. No cut-off for these calls is given here.

Consider `COc1cc2cc(C(=O)N3CC(COS(=O)(=O)Cc4ccccc4)c4c3cc([N+](=O)[O-])c3cc(S(N)(=O)=O)ccc43)[nH]c2c(OC)c1OC` (stereo unspecified), for which the IC50 (as a rule, the point on the concentration scale where inhibition reaches its midpoint) is 42 nM in the data set on HT-29 [1], 35000 nM in the data set with HT-29 [2], 180 nM with SiHa [4] and 13000 nM in the data set on SiHa [5]. Moreover, the “Ratio IC50” value is 1010 with HT-29 [3]; 20 in the data set with A549; 177 with C-33-A; 226 in data set [6]; 0.67 in the data set with NCI-H460 [7]; 193 with HCT-116.

In the case of `COc1ccc(/C=C/C(=O)N2CC(COS(=O)(=O)Cc3ccccc3)c3c2cc([N+](=O)[O-])c2cc(C(N)=O)ccc32)cc1` (stereo unspecified), the log10cfu turned out to be 6.87 in the data set on SiHa [8] and 4.3 in the data set on SiHa [9]. Moreover, the LCK in the data set on SiHa [10] came out at 1.16. For the same molecule, the result with HT-29 [11] and in the data set with HT-29 [12] was Active. Further, the Ratio in the data set with HT-29 [13] turned out to be 4090. The IC50 in the data set on HT-29 [1] came out at 170 nM; in the data set on HT-29 [2], 7000 nM; in the data set with SiHa [4], 46 nM; with SiHa [5] it was 2100 nM. Besides, the “Ratio IC50” value in the data set with HT-29 [3] was found to be 40; with A549, 34; in the data set on C-33-A it was 184; in data set [6], 644; in the data set with NCI-H460 [7] it was 104; with HCT-116 it was 403.

Take `CN(C)CCOc1ccc2[nH]c(C(=O)N3CC(COS(=O)(=O)Cc4ccccc4)c4c3cc([N+](=O)[O-])c3cc(C(=O)NCCO)ccc43)cc2c1` (stereo unspecified): the outcome with SiHa [14] and in the data set on SiHa [15] was Active. For the same molecule, the IC50 in the data set with HT-29 [1] came to 570 nM; with HT-29 [2], 4300 nM; in the data set on SiHa [4], 210 nM; in the data set on SiHa [5], 2300 nM. For the same molecule, in the data set with HT-29 [3], the “Ratio IC50” value turned out to be 12.

`COc1ccc(/C=C/C(=O)N2CC(COS(=O)(=O)Cc3ccccc3)c3c2cc([N+](=O)[O-])c2cc(C(N)=O)ccc32)cc1O` (stereo unspecified): the outcome with SiHa [14] and in the data set on SiHa [15] was Active. Further, the IC50 with HT-29 [1] came out at 430 nM; in the data set with HT-29 [2] it was 4600 nM; in the data set with SiHa [4], 96 nM; in the data set on SiHa [5], 2100 nM. Besides, the “Ratio IC50” value with HT-29 [3] came to 21.

As for `NC(=O)c1ccc2c3c(cc([N+](=O)[O-])c2c1)N(C(=O)c1cc2cc(OCCO)ccc2[nH]1)CC3COS(=O)(=O)Cc1ccccc1` (stereo unspecified), the outcome in the data set with SiHa [14] and in the data set on SiHa [15] was Active. The IC50 with HT-29 [1] was found to be 220 nM; with HT-29 [2], 22000 nM; in the data set on SiHa [4], 240 nM; in the data set on SiHa [5], 18500 nM. For the same molecule, the “Ratio IC50” value in the data set on HT-29 [3] was 105; in the data set with A549, 38; in the data set with C-33-A, 93; in data set [6] it was 255; with NCI-H460 [7] it was above 114; with HCT-116, 127.

As for `COc1cc2cc(C(=O)N3CC(COS(=O)(=O)Cc4ccccc4)c4c3cc([N+](=O)[O-])c3cc(C(N)=O)ccc43)[nH]c2c(OC)c1OC` (stereo unspecified), the result in the data set with SiHa [14] and in the data set with SiHa [15] was Active. The IC50 came to 16 nM in the data set with HT-29 [1], 9200 nM in the data set on HT-29 [2], 180 nM in the data set with SiHa [4] and 990 nM with SiHa [5]. In addition, the “Ratio IC50” value was 1370 in the data set on HT-29 [3]; 6.7 in the data set on A549; 76 with C-33-A; 86 in data set [6]; 32 in the data set on NCI-H460 [7]; 13 in the data set with HCT-116.

In the case of `COc1ccc(/C=C/C(=O)N2CC(COS(=O)(=O)Cc3ccccc3)c3c2cc([N+](=O)[O-])c2cc(C#N)ccc32)cc1O` (stereo unspecified), the outcome with SiHa [14] and in the data set with SiHa [15] was Active. Also, the IC50 in the data set with HT-29 [1] worked out at 620 nM; in the data set with HT-29 [2] it was 3400 nM; in the data set on SiHa [4] it was 19 nM; in the data set with SiHa [5], 570 nM. The “Ratio IC50” value in the data set with HT-29 [3] amounted to 5.4.

As to `COc1cc2cc(C(=O)N3CC(COS(C)(=O)=O)c4c3cc([N+](=O)[O-])c3cc(S(=O)(=O)NCCOP(=O)(O)O)ccc43)[nH]c2c(OC)c1OC` (stereo unspecified), the log10cfu in the data set with SiHa [16] is 4.38; with SiHa [20] it was 7.15. Further, the LCK in the data set with SiHa [17] and with NCI-H460 [19] was 0.6 throughout. In addition, the Activity result in the data set on NCI-H460 [18] is “Non-toxic”.
